{"source": "ChEMBL document CHEMBL1126793", "about": "“Effect of trifluoromethyl and other substituents on activity of xanthines at adenosine receptors” (J Med Chem, 1993)", "key": {"[1]": {"biological_target": "T1, Adenosine receptor A1 (Rattus norvegicus) (UniProt P25099)", "T1 sequence (whole entry)": "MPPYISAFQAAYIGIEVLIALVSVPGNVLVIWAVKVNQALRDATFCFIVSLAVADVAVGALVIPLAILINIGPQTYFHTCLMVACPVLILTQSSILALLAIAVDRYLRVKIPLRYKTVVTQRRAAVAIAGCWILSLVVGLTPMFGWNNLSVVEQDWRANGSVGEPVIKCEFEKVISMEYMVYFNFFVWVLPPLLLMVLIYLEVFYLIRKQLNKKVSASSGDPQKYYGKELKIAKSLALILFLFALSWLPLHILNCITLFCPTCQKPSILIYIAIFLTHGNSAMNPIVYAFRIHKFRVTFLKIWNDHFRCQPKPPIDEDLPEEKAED", "test": "Inhibition of [3H]PIA binding to Adenosine A1 receptor in rat brain membranes at 100 uM", "type": "cell membranes", "conditions": "250 uM, in the assay text read “250 uM” for “100 uM”", "procedure,_shortened": "(§1)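 Rat brain membranes labelled with 1 nM [3H]-N6-[(R)-phenylisopropyl]adenosine for A1 sites. Nonspecific binding was defined with 10 μM 2-chloroadenosine. The value is percent inhibition of specific binding at the highest concentration tested, which was sometimes limited by solubility.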"}, "[2]": {"biological_target": "Adenosine receptor A2a (Rattus norvegicus) (UniProt P30543)", "sequence (P30543 whole entry)": "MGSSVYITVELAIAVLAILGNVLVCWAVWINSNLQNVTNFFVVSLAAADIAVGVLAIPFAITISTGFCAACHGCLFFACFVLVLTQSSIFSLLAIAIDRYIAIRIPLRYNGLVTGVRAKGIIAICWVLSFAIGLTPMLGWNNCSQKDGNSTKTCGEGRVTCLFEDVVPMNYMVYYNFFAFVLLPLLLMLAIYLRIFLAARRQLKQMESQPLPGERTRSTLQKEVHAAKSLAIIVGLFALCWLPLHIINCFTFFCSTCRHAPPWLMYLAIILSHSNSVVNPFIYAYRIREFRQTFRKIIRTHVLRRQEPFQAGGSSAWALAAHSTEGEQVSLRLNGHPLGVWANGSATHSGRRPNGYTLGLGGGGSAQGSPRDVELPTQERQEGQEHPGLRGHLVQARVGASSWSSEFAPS", "test": "Inhibition of [3H]-CGS- 21680 binding to Adenosine A2A receptor in rat brain membranes at 250 uM", "type": "cell membranes", "procedure,_shortened": "(§2)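 Rat striatal membranes incubated with 4 nM [3H]CGS 21680 as the A2a radioligand. Nonspecific binding was defined with 20 μM 2-chloroadenosine. The value is percent inhibition of specific binding at the highest concentration tested, which was sometimes limited by solubility.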"}, "[3]": {"biological_target": "T1, Adenosine receptor A1 (Rattus norvegicus)", "test": "Inhibition of [3H]PIA binding to A1 adenosine receptor in rat brain membranes at 250 uM", "type": "cell membranes", "procedure,_shortened": "as §1"}, "[4]": {"biological_target": "Adenosine receptor A2a (Rattus norvegicus) (UniProt P30543)", "test": "Inhibition of [3H]-CGS- 21680 binding to Adenosine A2A receptor in rat brain membranes at 100 uM", "type": "cell membranes", "procedure,_shortened": "as §2"}, "Adenosine receptor A1": {"biological_target": "T2, Adenosine receptor A1 (Rattus norvegicus, UniProt P25099)", "T2 sequence (P25099 whole entry)": "T1 sequence (whole entry)", "test": "Binding affinity for adenosine A1 receptor from rat brain membranes using [3H]PIA as radioligand"}, "Adenosine receptor A2a": {"biological_target": "Adenosine receptor A2a (Rattus norvegicus, UniProt P30543)", "sequence (P30543 whole entry)": "as above", "test": "Binding affinity for adenosine A2A receptor from rat brain membranes using [3H]CGS-21680"}, "[5]": {"biological_target": "Adenosine receptor A2a (Rattus norvegicus) (UniProt P30543)", "test": "Inhibition of [3H]-CGS- 21680 binding to Adenosine A2A receptor in rat brain membranes at 20 uM", "type": "cell membranes", "procedure,_shortened": "as §2"}, "[6]": {"biological_target": "Adenosine receptor A2a (Rattus norvegicus) (UniProt P30543)", "test": "Inhibition of [3H]-CGS- 21680 binding to Adenosine A2A receptor in rat brain membranes at […]", "type": "cell membranes", "procedure,_shortened": "as §2"}}, "data": [{"smiles": "Cn1c(-c2ccc(S(=O)(=O)O)cc2)nc2c1c(=O)[nH]c(=O)n2C", "values": [{"measurement": "inhibition", "setting": "[1]", "value": 1.8, "unit": "%"}, {"measurement": "inhibition", "setting": "[2]", "value": 0, "unit": "%"}]}, {"smiles": "Cn1c(=O)c2nc(C(F)(F)F)[nH]c2n(C)c1=O", "values": [{"measurement": "inhibition", "setting": "[3]", "value": 0, "unit": "%"}, {"measurement": "inhibition", "setting": "[2]", "value": 0, "unit": "%"}]}, {"smiles": "Cn1c(=O)c2[nH]c(Br)nc2n(C)c1=O", "note": "[PAMABROM]", "values": [{"measurement": "inhibition", "setting": "[4]", "value": 36, "unit": "%"}, {"measurement": "Ki", "setting": "Adenosine receptor A1", "value": 10.2, "unit": "µM"}]}, {"smiles": "C=CCn1c(=O)c2c(nc(-c3ccccc3)n2CC=C)n(C)c1=O", "values": [{"measurement": "Ki", "setting": "Adenosine receptor A2a", "value": 7.7, "unit": "µM"}, {"measurement": "Ki", "setting": "Adenosine receptor A1", "value": 0.66, "unit": "µM"}]}, {"smiles": "CCC/C=C/c1nc2c(=O)n(C)c(=O)n(C)c2[nH]1", "values": [{"measurement": "Ki", "setting": "Adenosine receptor A2a", "value": 0.44, "unit": "µM"}, {"measurement": "Ki", "setting": "Adenosine receptor A1", "value": 0.38, "unit": "µM"}]}, {"smiles": "Cn1c(=O)c2c(nc(/C=C/C(=O)OC(C)(C)C)n2C)n(C)c1=O", "values": [{"measurement": "Ki", "setting": "Adenosine receptor A2a", "value": 0.61, "unit": "µM"}, {"measurement": "Ki", "setting": "Adenosine receptor A1", "value": 12, "unit": "µM"}]}, {"smiles": "Cn1c(=O)c2[nH]c(-c3ccccc3)nc2n(C)c1=O", "note": "[8-PHENYL THEOPHYLLINE]", "values": [{"measurement": "Ki", "setting": "Adenosine receptor A2a", "value": 0.97, "unit": "µM"}]}, {"smiles": "Cn1c(=O)c2[nH]c(-c3ccc(S(=O)(=O)O)cc3)nc2n(C)c1=O", "values": [{"measurement": "Ki", "setting": "Adenosine receptor A2a", "value": 5.8, "unit": "µM"}]}, {"smiles": "Cn1c(=O)c2nc(C3CCC3)[nH]c2n(C)c1=O", "values": [{"measurement": "Ki", "setting": "Adenosine receptor A2a", "value": 2.8, "unit": "µM"}, {"measurement": "Ki", "setting": "Adenosine receptor A1", "value": 0.19, "unit": "µM"}]}, {"smiles": "Cn1c(=O)c2c(nc(/C=C/C(=O)O)n2C)n(C)c1=O", "values": [{"measurement": "Ki", "setting": "Adenosine receptor A2a", "value": 42, "unit": "µM"}, {"measurement": "inhibition", "setting": "[1]", "value": 3, "unit": "%"}]}, {"smiles": "Cn1c(=O)c2c(nc(-c3ccc(S(=O)(=O)O)cc3)n2C)n(C)c1=O", "values": [{"measurement": "Ki", "setting": "Adenosine receptor A2a", "value": 20, "unit": "µM"}, {"measurement": "inhibition", "setting": "[1]", "value": 3.3, "unit": "%"}]}, {"smiles": "Cn1c(-c2ccccc2)nc2c1c(=O)[nH]c(=O)n2C", "values": [{"measurement": "Ki", "setting": "Adenosine receptor A2a", "value": 12, "unit": "µM"}]}, {"smiles": "CC(C)Cn1c(=O)n(C)c(=O)c2[nH]c(Br)nc21", "values": [{"measurement": "inhibition", "setting": "[4]", "value": 10, "unit": "%"}, {"measurement": "Ki", "setting": "Adenosine receptor A1", "value": 65, "unit": "µM"}]}, {"smiles": "Cn1c(=O)c2c(nc(Br)n2C)n(C)c1=O", "values": [{"measurement": "Ki", "setting": "Adenosine receptor A2a", "value": 12, "unit": "µM"}, {"measurement": "Ki", "setting": "Adenosine receptor A1", "value": 49, "unit": "µM"}]}, {"smiles": "Cn1c(=O)c2c(nc(C3CCC3)n2C)n(C)c1=O", "values": [{"measurement": "Ki", "setting": "Adenosine receptor A2a", "value": 19, "unit": "µM"}, {"measurement": "Ki", "setting": "Adenosine receptor A1", "value": 30, "unit": "µM"}]}, {"smiles": "Cc1nc2c(=O)n(C)c(=O)n(C)c2[nH]1", "values": [{"measurement": "Ki", "setting": "Adenosine receptor A1", "value": 8.8, "unit": "µM"}, {"measurement": "inhibition", "setting": "[2]", "value": 34, "unit": "%"}]}, {"smiles": "Cn1c(=O)c2[nH]c(Cl)nc2n(C)c1=O", "values": [{"measurement": "inhibition", "setting": "[1]", "value": 39, "unit": "%"}, {"measurement": "inhibition", "setting": "[4]", "value": 34, "unit": "%"}]}, {"smiles": "CCC/C=C/c1nc2c(c(=O)n(C)c(=O)n2C)n1C", "values": [{"measurement": "Ki", "setting": "Adenosine receptor A1", "value": 9.1, "unit": "µM"}]}, {"smiles": "CCCn1c(=O)c2nc(-c3ccc(C(F)(F)F)cc3)[nH]c2n(CCC)c1=O", "values": [{"measurement": "Ki", "setting": "Adenosine receptor A2a", "value": 0.042, "unit": "µM"}, {"measurement": "Ki", "setting": "Adenosine receptor A1", "value": 0.0075, "unit": "µM"}]}, {"smiles": "Cn1c(=O)c2c(nc(-c3ccc(C(F)(F)F)cc3)n2C)n(C)c1=O", "values": [{"measurement": "Ki", "setting": "Adenosine receptor A2a", "value": 16, "unit": "µM"}, {"measurement": "Ki", "setting": "Adenosine receptor A1", "value": 17, "unit": "µM"}]}, {"smiles": "CCCn1c(=O)c2nc[nH]c2n(CCC)c1=O", "values": [{"measurement": "Ki", "setting": "Adenosine receptor A2a", "value": 2.6, "unit": "µM"}]}, {"smiles": "CCCn1c(=O)c2nc(C)[nH]c2n(CCC)c1=O", "values": [{"measurement": "Ki", "setting": "Adenosine receptor A2a", "value": 2.8, "unit": "µM"}, {"measurement": "Ki", "setting": "Adenosine receptor A1", "value": 0.6, "unit": "µM"}]}, {"smiles": "CCCn1c(=O)c2nc(C(F)(F)F)[nH]c2n(CCC)c1=O", "values": [{"measurement": "inhibition", "setting": "[1]", "value": 4.5, "unit": "%"}, {"measurement": "inhibition", "setting": "[5]", "value": 4.3, "unit": "%"}]}, {"smiles": "CCCn1c(=O)c2nc(-c3ccc(S(N)(=O)=O)cc3)[nH]c2n(CCC)c1=O", "values": [{"measurement": "Ki", "setting": "Adenosine receptor A2a", "value": 0.075, "unit": "µM"}]}, {"smiles": "Cn1c(=O)c2[nH]c(-c3ccc(C(F)(F)F)cc3)nc2n(C)c1=O", "values": [{"measurement": "Ki", "setting": "Adenosine receptor A2a", "value": 0.21, "unit": "µM"}, {"measurement": "Ki", "setting": "Adenosine receptor A1", "value": 0.15, "unit": "µM"}]}, {"smiles": "CCCn1c(=O)c2[nH]c(-c3ccccc3)nc2n(CCC)c1=O", "values": [{"measurement": "Ki", "setting": "Adenosine receptor A2a", "value": 0.14, "unit": "µM"}]}, {"smiles": "Cn1c(=O)c2c(nc(C(F)(F)F)n2C)n(C)c1=O", "values": [{"measurement": "Ki", "setting": "Adenosine receptor A2a", "value": 29, "unit": "µM"}, {"measurement": "inhibition", "setting": "[1]", "value": 8, "unit": "%"}]}, {"smiles": "CCCn1c(=O)c2[nH]c(-c3ccc(S(=O)(=O)O)cc3)nc2n(CCC)c1=O", "values": [{"measurement": "Ki", "setting": "Adenosine receptor A2a", "value": 0.79, "unit": "µM"}]}, {"smiles": "C=CCn1c(=O)c2c(nc(-c3ccccc3)n2C)n(C)c1=O", "values": [{"measurement": "Ki", "setting": "Adenosine receptor A2a", "value": 12, "unit": "µM"}, {"measurement": "Ki", "setting": "Adenosine receptor A1", "value": 9, "unit": "µM"}]}, {"smiles": "CC(C)Cn1c(=O)n(C)c(=O)c2[nH]cnc21", "note": "[ISOBUTYLMETHYLXANTHINE]", "values": [{"measurement": "Ki", "setting": "Adenosine receptor A2a", "value": 5.8, "unit": "µM"}]}, {"smiles": "C=CCn1c(=O)c2c(nc(-c3ccc(C(F)(F)F)cc3)n2C)n(C)c1=O", "values": [{"measurement": "Ki", "setting": "Adenosine receptor A2a", "value": 11, "unit": "µM"}, {"measurement": "Ki", "setting": "Adenosine receptor A1", "value": 5.7, "unit": "µM"}]}, {"smiles": "Cn1c(=O)c2c(nc(-c3ccccc3)n2C)n(C)c1=O", "values": [{"measurement": "Ki", "setting": "Adenosine receptor A2a", "value": 16, "unit": "µM"}]}, {"smiles": "C=CCn1c(=O)c2c(nc(-c3ccc(S(=O)(=O)O)cc3)n2C)n(C)c1=O", "values": [{"measurement": "Ki", "setting": "Adenosine receptor A2a", "value": 27, "unit": "µM"}, {"measurement": "inhibition", "setting": "[1]", "value": 35, "unit": "%"}]}, {"smiles": "Cn1c(-c2ccc(C(F)(F)F)cc2)nc2c1c(=O)[nH]c(=O)n2C", "values": [{"measurement": "Ki", "setting": "Adenosine receptor A1", "value": 3.7, "unit": "µM"}, {"measurement": "inhibition", "setting": "[6]", "value": 10, "unit": "%"}]}, {"smiles": "Cc1nc2c(c(=O)n(C)c(=O)n2C)n1C", "values": [{"measurement": "Ki", "setting": "Adenosine receptor A2a", "value": 7.6, "unit": "µM"}, {"measurement": "Ki", "setting": "Adenosine receptor A1", "value": 4.9, "unit": "µM"}]}, {"smiles": "Cn1c(-c2ccc(S(N)(=O)=O)cc2)nc2c1c(=O)[nH]c(=O)n2C", "values": [{"measurement": "inhibition", "setting": "[1]", "value": 33, "unit": "%"}, {"measurement": "inhibition", "setting": "[2]", "value": 42, "unit": "%"}]}, {"smiles": "C=CCn1c(-c2ccc(C(F)(F)F)cc2)nc2c1c(=O)n(CCC)c(=O)n2CCC", "values": [{"measurement": "Ki", "setting": "Adenosine receptor A2a", "value": 4.2, "unit": "µM"}, {"measurement": "Ki", "setting": "Adenosine receptor A1", "value": 2.9, "unit": "µM"}]}]}
